Holding throughout (format): cell-based
Data set [1] can be described thus: MTT cytotoxic assay, A549. Particulars: human, A549 cells. In outline:
(§1)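 Cells grown in RPMI-1640 with 10% fetal bovine serum, 5% CO2, 37 °C. Seeded at 5 × 10^4 cells per mL, 24 h to form a monolayer, then medium replaced with fresh medium plus test compound at 50, 25, 12.5, 6.25, 3.125, 1.5625 μg mL−1. After 3 days, MTT 4 h, formazan in DMSO, OD 570 nm. Inhibition rate from OD versus control, IC50 calculated; three individual experiments, mean ± SD; adriamycin positive control.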
For orientation: Tetrazolium dyes change colour on reduction, which living cells bring about.

Data set [2] can be described thus: MTT cytotoxic assay, HeLa. Particulars: human, HeLa cells. In outline: as §1
A short description of data set [3]: MTT cytotoxic assay, HepG2. As to conditions: human, HepG2 cells. Put shortly:
as §1

For orientation: IC50 means the concentration that inhibits the measured activity by half. A low value points to inhibition by little substance.

With `COc1cccc2c1C(=O)c1c(O)c3c(c(O)c1C2=O)C[C@@](O)(C(=O)CO)C[C@@H]3O[C@H]1C[C@H](N)[C@H](O)[C@H](C)O1` [Adriamycin, adriamycin], the IC50 at 3 days in data set [1] worked out at 680 ± 60 nM; in data set [2], 480 ± 70 nM; in data set [3], 1250 ± 40 nM.

The values above are taken from publication PMC9091492 (RSC Advances, 2018).
